The values that follow come from publication PMC2877169 (Journal of medicinal chemistry, 2010).

One data set concerns P450 enzymes. Particulars: read-out: inhibition of P450 enzymes; previously reported weak inhibitor; cited from earlier work.
The next data set deals with T. cruzi amastigotes. Description: T. cruzi amastigote growth. The conditions noted are these: relative to compound 1. In kind it is cell-based, Trypanosoma cruzi.
Data set [1] concerns the target rat protein farnesyltransferase (Rattus norvegicus, UniProt Q02293+Q04631). The experiment in a line: Rat protein farnesyltransferase inhibition assay. In kind it is biochemical. The conditions noted are these: for fold reduction in potency/affinity for protein farnesyltransferase compared to 1: relative to compound 1.
In data set [2] the target is recombinant Tc-L14DM (lanosterol 14α-demethylase) (Trypanosoma cruzi, UniProt Q7Z1V1). Description: Binding to recombinant Tc-L14DM by difference optical spectroscopy. The procedure, abridged:
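Difference optical spectroscopy on recombinant T. cruzi lanosterol 14α-demethylase held at 1.4 μM, with test compound added at 200 nM – 2 uM; binding read from the difference spectra.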

Chain of recombinant Tc-L14DM (lanosterol 14α-demethylase) (Q7Z1V1 whole entry): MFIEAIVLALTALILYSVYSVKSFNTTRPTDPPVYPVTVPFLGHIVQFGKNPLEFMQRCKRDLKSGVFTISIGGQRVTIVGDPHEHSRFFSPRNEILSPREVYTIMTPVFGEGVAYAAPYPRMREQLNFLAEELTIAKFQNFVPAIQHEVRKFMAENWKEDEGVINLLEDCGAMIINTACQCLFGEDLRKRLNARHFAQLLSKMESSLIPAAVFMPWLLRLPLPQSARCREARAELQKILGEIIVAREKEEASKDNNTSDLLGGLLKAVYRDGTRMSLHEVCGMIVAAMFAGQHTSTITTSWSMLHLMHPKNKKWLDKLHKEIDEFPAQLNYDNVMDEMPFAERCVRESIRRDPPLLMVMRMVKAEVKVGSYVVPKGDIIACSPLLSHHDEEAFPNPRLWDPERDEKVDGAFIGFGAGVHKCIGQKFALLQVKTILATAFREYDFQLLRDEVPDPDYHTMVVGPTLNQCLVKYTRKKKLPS

Consider `Cn1cncc1[C@@](N)(c1ccc(Cl)cc1)c1ccc2c(c1)c(-c1cccc(Cl)c1)cc(=O)n2C` [Compound 1, tipifarnib], for which, in the data set on P450 enzymes, the IC50 is more than 10000 nM.

As to `COC(c1ccc(Cl)cc1)(c1ccc2c(c1)c(-c1cccc(Cl)c1C)cc(=O)n2C)c1cncn1C` (stereo not shown) [Compound 2], the “fold more potent at killing T. cruzi amastigotes than 1” value in the data set on T. cruzi amastigotes is reported as “about 10 fold”. As for `COC(c1ccc(Cl)cc1)(c1ccc2c(c1)c(-c1cccc(Cl)c1)cc(=O)n2C)c1cncn1C` (stereo not shown) [Compound 3], the “fold reduction in potency/affinity for protein farnesyltransferase compared to 1” value (“fold reduction in potency/affinity” below) in data set [1] was 100 fold. Same read-out and setting: the result for `COC(c1ccc(Cl)cc1)(c1ccc2c(c1)c(-c1ccccc1)cc(=O)n2C)c1cncn1C` (stereo not shown) [Compound 10] reads ~ 500 fold. For the compound `COC(c1ccc(Cl)cc1)(c1ccc2c(c1)c(-c1c(F)cccc1F)cc(=O)n2C)c1cncn1C` (stereo not shown) [Compound 16, 4-(2,6-Difluorophenyl)-6-((4-chlorophenyl)(methoxy)(1-methyl-1H-imidazol-5-yl)methyl)-1-methylquinolin-2(1H)-one], the Kd in data set [2] was less than 1400 nM.

In the case of `COC(c1ccc(Cl)cc1)(c1ccc2c(c1)c(-c1cc(C)cc(C)c1)cc(=O)n2C)c1cncn1C` (stereo not shown) [Compound 17], the “fold reduction in potency/affinity” value in data set [1] is listed as ~ 600 fold. `Cc1c(Cl)cccc1-c1cc(=O)n(C)c2ccc(C(O)(c3ccc(Cl)cc3)c3cncn3C)cc12` (stereo not shown) [Compound 20, 4-(3-Chloro-2-methylphenyl)-6-((4-chlorophenyl)(hydroxy)(1-methyl-1H-imidazol-5-yl)methyl)-1-methylquinolin-2(1H)-one]: the IC50 in data set [1] worked out at 796 nM.

In data set [1], `CNC(c1ccc(Cl)cc1)(c1ccc2c(c1)c(-c1cccc(Cl)c1C)cc(=O)n2C)c1cncn1C` (stereo not shown) [Compound 23, 4-(3-chloro-2-methylphenyl)-6-((4-chlorophenyl)(methylamino)(1-methyl-1H-imidazol-5-yl)methyl)-1-methylquinolin-2(1H)-one] registered an IC50 of 957 nM. Regarding `CCn1cncc1C(OC)(c1ccc(Cl)cc1)c1ccc2c(c1)c(-c1cccc(Cl)c1)cc(=O)n2C` (stereo not shown) [Compound 26], the “fold reduction in potency/affinity” value in data set [1] is listed as ~ 1,500 fold. `CCn1cncc1C(O)(c1ccc(Cl)cc1)c1ccc2c(c1)c(-c1cccc(Cl)c1)cc(=O)n2C` (stereo not shown) [Compound 27]: the IC50 in data set [1] amounted to 30 nM.

The Kd is the constant that tells how readily two partners part at equilibrium.
